Published values from different studies.
Compare with care: the assays were run in different laboratories.
Target: Dual specificity tyrosine-phosphorylation-regulated kinase 1A (DYRK1A, Homo sapiens, UniProt Q13627)
Method: competition with immobilised ligand

Structure (SMILES)	observed	tested at	remaining binding [%]
CCN1CCN(Cc2ccc(C(=O)Nc3ccc(C)c(Oc4ccc5c(c4)CC(=O)N5)c3)cc2C(F)(F)F)CC1	binding	1 µM	96
Cc1cnc(Nc2ccc(C(=O)N3CCC(N4CCCC4)CC3)cc2)nc1-c1cc2ccccc2s1	binding	1 µM	19
COc1cnc(Nc2cccc(S(N)(=O)=O)c2)nc1N1CCN(c2ccccc2)C(=O)C1	binding	1 µM	91
O=C(c1ccc(Nc2ncc(Cl)c(-c3ccc(Cl)s3)n2)cc1)N1CCC(N2CCCC2)CC1	binding	1 µM	1.8
COc1ncc2cc3ccccc3nc2c1C#N	cell-free assay	5 µM	74
O=C(O)[C@H]1[C@H](Cn2nnc3ccccc3c2=O)CC[C@@H]1C(=O)c1ccc(OCCC2CCOCC2)cc1	cell-free assay	1 µM	85
CNC(=O)[C@@H]1CC[C@@H](n2c(-c3ccc4cnccc4c3)nc3ccc(C(=O)NCc4cccc(C(N)=O)c4)cc32)C1	binding	1 µM	100
CN([C@@H]1CCc2c(CC(=O)O)c3ccccc3n2C1)S(=O)(=O)c1ccc(F)cc1	cell-free assay	1 µM	69
c1cncc(-c2cccc(Nc3nccc(NC4CCCCC4)n3)c2)c1	binding	10 µM	26
Cc1c(C(=O)O)cc(-c2ccc(C3CCNCC3)cc2)c2ccc(-c3ccc(C(F)(F)F)cc3)cc12	cell-free assay	1 µM	100
O=C(NCC1CCOCC1)c1n[nH]cc1NC(=O)c1c(F)cccc1F	binding	1 µM	0.4
O=C(NC[C@@H]1[C@H]2CN(C(=O)OCc3cc(C(F)(F)F)cc(C(F)(F)F)c3)C[C@@H]12)c1ccc2[nH]nnc2c1	cell-free assay	1 µM	86
O=C(c1ccc(Nc2nccc(-c3cc4ccccc4s3)n2)cc1)N1CCC(N2CCCC2)CC1	binding	1 µM	68
